# According to ChEMBL document CHEMBL1153093, “Synthesis and structure-activity relationships of cassiarin A as potential antimalarials with vasorelaxant activity” (Bioorg Med Chem, 2009):
# The source made the active and inactive calls. The calls are words filed in the database; no cut-off is given here.
# What was measured:
# Plasmodium falciparum = assay: Antimalarial activity against chloroquine-sensitive Plasmodium falciparum 3D7 by giemsa stain
# MCF7 = assay: Cytotoxicity against human MCF7 cells after 48 hrs by MTT assay; assay type: cell-based; conditions: MCF7, 48 h
# In short: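 MCF7 human breast adenocarcinoma cells seeded at 5 × 10³ cells/well and preincubated 24 h at 37 °C, 5% CO₂. Compounds were added at various concentrations for 48 h at 37 °C. MTT solution (5 mg/mL stock) was added for 2 h, and formazan was dissolved in 10% SDS–0.01 N HCl. OD was read at 550/700 nm in triplicate wells, and IC₅₀ was taken from % living cells vs control.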
# Aorta [1] = assay: Vasorelaxant activity in Wistar rat endothelium-intact thoracic aortic rings assessed as inhibition of phenylephrine-induced tissue contraction at 30 uM; assay type: functional, tissue-based
# In short: (§1)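 Thoracic aorta rings, 3 mm, in Krebs–Henseleit solution (95% O₂/5% CO₂, 37 °C), equilibrated 60 min at 1.0 g resting tension. Rings were contracted with 3 × 10⁻⁷ M phenylephrine. Endothelium was accepted if 10⁻⁵ M acetylcholine gave 80% relaxation. At the contraction plateau, samples were added at 1 × 10⁻⁶–3 × 10⁻⁵ M. Tension was recorded isometrically; data are mean ± SEM with ANOVA/Bonferroni.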
# [2] = Selectivity index, ratio of IC50 for human MCF7 to IC50 for chloroquine-sensitive Plasmodium falciparum 3D7
# Aorta [3] = assay: Vasorelaxant activity in Wistar rat endothelium-removed thoracic aortic rings assessed as inhibition of phenylephrine-induced tissue contraction; assay type: functional, tissue-based
# In short: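 Isolated thoracic aorta rings, 3 mm, in oxygenated Krebs–Henseleit solution at 37 °C, equilibrated 60 min under 1.0 g tension. Rings were precontracted with 3 × 10⁻⁷ M phenylephrine, and at the plateau samples were added at 1 × 10⁻⁶–3 × 10⁻⁵ M. Relaxation was recorded by force transducer; data are mean ± SEM.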
# Aorta [4] = assay: Vasorelaxant activity in Wistar rat endothelium-intact thoracic aortic rings assessed as inhibition of phenylephrine-induced tissue contraction; assay type: functional, tissue-based
# In short: as §1
# [5] = Vasorelaxant activity in Wistar rat endothelium-intact thoracic aortic rings assessed as inhibition of phenylephrine-induced tissue contraction in presence of NO synthase-inhibitor L-NMMA; assay type: functional; conditions: Thoracic aorta
SMILES,IC50 (Plasmodium falciparum) [µM],IC50 (MCF7) [µM],Activity (Aorta [1]),Ratio IC50 [2],Activity (Aorta [3]),Activity (Aorta [4]),Activity [5]
COC(=O)CCCn1c(C)cc2cc(=O)cc3oc(C)cc1c23 [CASSIARIN B],22,> 100,inactive,> 4.5,–,–,–
CCCCn1c(C)cc2cc(=O)cc3oc(C)cc1c23,4.2,> 100,inactive,> 23,–,–,–
CC(=O)Oc1cc2c3c(nc(C)cc3c1)C=C(C)O2 [ACETYLCASSIARIN A],1.2,> 100,–,> 83,–,–,–
Cc1cc2c3c(cc(C)n2C)cc(=O)cc3o1,23.3,> 100,inactive,> 4.2,–,–,–
CC1=Cc2nc(C)cc3cc(OS(=O)(=O)C(F)(F)F)cc(c23)O1,0.41,> 100,–,> 244,–,–,–
CC1=Cc2nc(C)cc3cc(OCc4ccccc4)cc(c23)O1 [CASSIARIN A BENZYL ETHER],14.9,72.2,–,4.8,–,–,–
CC1=Cc2nc(C)cc3cc(OC(=O)c4ccccc4)cc(c23)O1 [BENZOYLCASSIARIN A],1.2,> 100,–,> 83,–,–,–
CCCCOc1cc2c3c(nc(C)cc3c1)C=C(C)O2 [CASSIARIN A BUTYL ETHER],3,76.7,–,> 26,–,–,–
CC1=Cc2nc(C)cc3cc(O)cc(c23)O1 [CASSIARIN A],0.023,> 100,Active,> 4350,inactive,Dose-dependent effect,–
Cc1cc2c3c(cc(C)n2-c2ccccc2)cc(=O)cc3o1,0.09,> 100,inactive,> 1110,–,–,–
CNC(=N)NCCC[C@H](N)C(=O)O,–,–,–,–,–,–,inactive
CCCC(=O)Oc1cc2c3c(nc(C)cc3c1)C=C(C)O2 [BUTYROYLCASSIARIN A],4.1,> 100,Active,> 24,–,–,–
COc1cc2c3c(nc(C)cc3c1)C=C(C)O2 [CASSIARIN A METHYL ETHER],3.6,87.8,Active,> 24,inactive,Dose-dependent effect,–
CC1=Cc2nc(C)cc3cccc(c23)O1 [7-DEHYDROXYCASSIARIN A],5.4,> 100,–,> 18,–,–,–
CCN(CC)CCCC(C)Nc1ccnc2cc(Cl)ccc12 (configuration not stated) [CHLOROQUINE],–,36.1,–,–,–,–,–
